The results in this text go back to ChEMBL document CHEMBL1140815, “Synthesis and structure-activity relationship studies of tyrosine-based antagonists at the human P2X7 receptor” (Bioorg Med Chem Lett, 2008).

The target of experiment [1] is T1, P2X purinoceptor 7 (Homo sapiens, UniProt Q99572).
T1 sequence (Q99572 whole entry): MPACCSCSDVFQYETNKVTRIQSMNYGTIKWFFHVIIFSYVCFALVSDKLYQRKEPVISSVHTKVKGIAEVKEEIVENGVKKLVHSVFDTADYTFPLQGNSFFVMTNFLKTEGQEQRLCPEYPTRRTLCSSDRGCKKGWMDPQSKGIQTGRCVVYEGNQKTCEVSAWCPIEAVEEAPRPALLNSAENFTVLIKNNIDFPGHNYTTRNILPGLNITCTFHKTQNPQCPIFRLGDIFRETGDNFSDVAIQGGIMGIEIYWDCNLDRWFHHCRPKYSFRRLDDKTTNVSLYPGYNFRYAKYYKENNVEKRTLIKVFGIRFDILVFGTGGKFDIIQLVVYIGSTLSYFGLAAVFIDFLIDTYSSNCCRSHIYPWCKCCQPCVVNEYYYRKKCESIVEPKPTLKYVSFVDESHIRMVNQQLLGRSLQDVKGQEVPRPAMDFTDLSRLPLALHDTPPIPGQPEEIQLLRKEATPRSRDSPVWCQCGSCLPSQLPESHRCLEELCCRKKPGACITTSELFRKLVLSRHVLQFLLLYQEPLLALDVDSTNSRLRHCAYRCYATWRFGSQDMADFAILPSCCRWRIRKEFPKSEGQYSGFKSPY
The experiment can be described thus: Antagonist activity at human purinergic P2X7 receptor expressed in HEK293 cells assessed as inhibition of BzATP-induced ethidium bromide uptake. The class given is functional, cell-based. The gist of the method: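 Adherent HEK293 cells stably expressing human P2X7, resuspended at 2.5×10^6 cells/ml in HEPES salt solution (mM: ethidium bromide 0.1, EDTA 1, glucose 5, HEPES 20, KCl 140; pH 7.4). Cells added to compound-containing wells, then BzATP; 37°C for 120 min. Ethidium accumulation read by fluorescence (ex 530/em 590). IC50 from concentration–response curves; mean ± SD, 3–11 repeats.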

The test system of experiment [2] is THP-1. Briefly: Inhibition of BzATP-stimulated IL1-beta release in human THP1 cells at 1 uM by ELISA. The format is functional. A general note: ELISA stands for enzyme-linked immunosorbent assay.
Experiment [3] has as its system THP-1. The experiment can be described thus: Inhibition of BzATP-stimulated IL1-beta release in human THP1 cells by ELISA. The class given is functional, cell-based. The gist of the method:
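Compound given as a 30 min pretreatment, then 1 mM BzATP for 30 min. Mature IL-1β in the centrifuged supernatant quantified by ELISA.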

The target of experiment [4] is T1, P2X purinoceptor 7. The experiment can be described thus: Antagonist activity at human purinergic P2X7 receptor expressed in HEK293 cells assessed as inhibition of ATP-induced K(+) efflux. The format is functional, cell-based.
Experiment [5] concerns the target T2, P2X purinoceptor 7 (Homo sapiens) (UniProt Q99572).
T2 sequence (whole entry): T1 sequence (Q99572 whole entry)
Briefly: Antagonist activity at human purinergic P2X7 receptor expressed in HEK293 cells assessed as inhibition of BzATP-induced ethidium bromide uptake at 10 uM. The class given is functional, cell-based.

One may read the IC50 as the concentration that gives 50% inhibition. By inhibition is commonly meant the drop in the measured response relative to a control, in per cent. With `CN([C@@H](Cc1ccc(OS(=O)(=O)c2cccc3cnccc23)cc1)C(=O)N1CCN(c2ccccc2)CC1)S(=O)(=O)c1cccc2cnccc12`, the values for the IC50 in experiment [1] and in experiment [3] were 175 nM and 188 nM, respectively. Further, in experiment [2], the inhibition at 1 µM was determined as 83%.
Consider `CC(C)(C)OC(=O)N1CCN(C(=O)[C@H](Cc2ccc(OS(=O)(=O)c3ccc(F)cc3)cc2)NC(=O)OCc2ccccc2)CC1`, for which, in experiment [1], the IC50 was found to be 5880 nM. In addition, in experiment [2], testing at 1 µM gave an inhibition of 56%.
For `Cc1ccc(S(=O)(=O)Oc2ccc(C[C@@H](C(=O)N3CCN(C(=O)c4ccccc4)CC3)N(C)C(=O)OCc3ccccc3)cc2)cc1`, in experiment [1], the IC50 worked out at 1360 nM. This molecule also had an inhibition at 1 µM in experiment [2] of 47%.
In the case of `CC(C)(C)OC(=O)N1CCN(C(=O)[C@H](Cc2ccc(OS(=O)(=O)c3ccc(I)cc3)cc2)NC(=O)OCc2ccccc2)CC1`, the IC50 in experiment [1] came out at 3540 nM. In addition, at 1 µM the inhibition in experiment [2] was 72%.
As to `Cc1ccc(S(=O)(=O)Oc2ccc(C[C@H](NC(=O)OCc3ccccc3)C(=O)N3CCN(C(=O)OC(C)(C)C)CC3)cc2)cc1`, in experiment [1], the IC50 was determined as 1540 nM. This molecule gave an inhibition at 1 µM in experiment [2] of 72%.
In the same order, the values of `Cc1ccc(S(=O)(=O)Oc2ccc(C[C@H](NC(=O)OCc3ccccc3)C(=O)N3CCN(C(=O)c4ccccc4)[C@H](C)C3)cc2)cc1` are 256 nM and 65%.
In the same order, the values of `Cc1ccc(S(=O)(=O)Oc2ccc(C[C@H](NC(=O)OCc3ccccc3)C(=O)N3CCN(C(=O)c4ccc(N(C)C)cc4)CC3)cc2)cc1` are 2010 nM and 65%.
Take `CC(C)(C)OC(=O)N1CCN(C(=O)[C@H](Cc2ccc(OS(=O)(=O)c3ccc(OC(F)(F)F)cc3)cc2)NC(=O)OCc2ccccc2)CC1`: the IC50 in experiment [1] is 725 nM. In experiment [2], this molecule had an inhibition at 1 µM of 46%.
Take `Cc1ccc(S(=O)(=O)Oc2ccc(C[C@H](NC(=O)OCc3ccccc3)C(=O)N3CCN(C(=O)c4ccc(C(F)(F)F)cc4)CC3)cc2)cc1`: the IC50 in experiment [1] was found to be 724 nM. Also, 1 µM produced 65% inhibition in experiment [2].
The like results for `O=C(N[C@@H](Cc1ccc(OS(=O)(=O)c2ccc([N+](=O)[O-])cc2)cc1)C(=O)N1CCN(C(=O)c2ccccc2)CC1)OCc1ccccc1` were, in that order, 117 nM and 48%.
In the same order, the values of `Cc1ccc(S(=O)(=O)Oc2ccc(C[C@H](NC(=O)OCc3ccccc3)C(=O)N3CCN(C(=O)c4ccccc4)[C@@H](C)C3)cc2)cc1` are 260 nM and 69%.
For `C[C@H]1CN(C(=O)[C@H](Cc2ccc(OS(=O)(=O)c3ccc(C#N)cc3)cc2)NC(=O)OCc2ccccc2)CCN1C(=O)c1ccc(N(C)C)cc1`, the IC50 in experiment [1] is 539 nM. This molecule also registered an inhibition at 1 µM in experiment [2] of 59%.
As for `Cc1ccc(S(=O)(=O)Oc2ccc(C[C@H](NC(=O)OCc3ccccc3)C(=O)N3CCN(C(=O)c4ccccc4)C[C@@H]3C)cc2)cc1`, the IC50 in experiment [1] turned out to be 504 nM. For the same molecule, the inhibition at 1 µM in experiment [2] stood at 45%.
On to `Cc1ccc(S(=O)(=O)Oc2ccc(C[C@H](NC(=O)OCc3ccccc3)C(=O)N3CCN(C(=O)c4ccc(Br)cc4)CC3)cc2)cc1`, for which the IC50 in experiment [1] came to 481 nM; in experiment [3], 881 nM. Further, the inhibition at 1 µM in experiment [2] turned out to be 78%.
As to `CC(C)(C)OC(=O)N1CCN(C(=O)[C@H](Cc2ccc(OS(=O)(=O)c3cccc4cnccc34)cc2)NS(=O)(=O)c2cccc3cnccc23)CC1`, the IC50 in experiment [4] stood at 40 nM.
Take `Cc1ccc(S(=O)(=O)Oc2ccc(C[C@H](NC(=O)OCc3ccccc3)C(=O)N3CCN(C(=O)c4ccc(N(C)C)cc4)[C@@H](C)C3)cc2)cc1`: in experiment [5], the inhibition turned out to be 54%. This molecule returned an inhibition at 1 µM in experiment [2] of 68%.
`Cc1ccc(S(=O)(=O)Oc2ccc(C[C@@H](NC(=O)OCc3ccccc3)C(=O)N3CCN(C(=O)OC(C)(C)C)CC3)cc2)cc1`: the IC50 in experiment [1] is 861 nM. The inhibition at 1 µM in experiment [2] amounted to 56%.
In the same order, the values of `Cc1ccc(S(=O)(=O)Oc2ccc(C[C@H](NC(=O)OCc3ccccc3)C(=O)N3CCN(C(=O)c4ccccc4)CC3)cc2)cc1` are 599 nM and 70%.
In the case of `C[C@H]1CN(C(=O)[C@H](Cc2ccc(OS(=O)(=O)c3ccc(I)cc3)cc2)NC(=O)OCc2ccccc2)CCN1C(=O)c1ccc(N(C)C)cc1`, the inhibition in experiment [5] turned out to be 55%. Further, the inhibition at 1 µM in experiment [2] came out at 61%.
As for `Cc1ccc(S(=O)(=O)Oc2ccc(C[C@H](NC(=O)OCc3ccccc3)C(=O)N3CCN(C(=O)c4ccc(F)cc4)CC3)cc2)cc1`, the IC50 in experiment [1] came out at 319 nM. Further, in experiment [2], the inhibition at 1 µM amounted to 68%.
The like results for `CC(C)(C)OC(=O)N1CCN(C(=O)[C@H](Cc2ccc(OS(=O)(=O)c3ccc(CBr)cc3)cc2)NC(=O)OCc2ccccc2)CC1` were, in that order, 2460 nM and 52%.
Consider `O=C(N[C@@H](Cc1ccc(OS(=O)(=O)c2ccc(NC(=S)NCCCCNC(=S)Nc3ccc(S(=O)(=O)Oc4ccc(C[C@H](NC(=O)OCc5ccccc5)C(=O)N5CCN(C(=O)c6ccccc6)CC5)cc4)cc3)cc2)cc1)C(=O)N1CCN(C(=O)c2ccccc2)CC1)OCc1ccccc1`, for which the inhibition in experiment [5] stood at 28%. The molecule also returned an inhibition at 1 µM in experiment [2] of 37%.
For `CC(C)(C)OC(=O)N1CCN(C(=O)[C@H](Cc2ccc(OS(=O)(=O)c3ccc(Br)cc3)cc2)NC(=O)OCc2ccccc2)CC1`, the IC50 in experiment [1] amounted to 517 nM. The molecule also showed an inhibition at 1 µM in experiment [2] of 68%.
As for `CC(C)(C)OC(=O)N1CCN(C(=O)[C@H](Cc2ccc(OS(=O)(=O)c3ccc(C#N)cc3)cc2)NC(=O)OCc2ccccc2)CC1`, in experiment [1], the IC50 came to 780 nM. Also, 1 µM produced 60% inhibition in experiment [2].
